Reference: ChEMBL document CHEMBL4513216, “Probing the Open Global Health Chemical Diversity Library for Multistage-Active Starting Points for Next-Generation Antimalarials” (ACS Infect Dis, 2020)

Experiment: Toxicity liver stage against HepG2, at 10uM
Assay type: cell-based
Set-up: test concentration 10 uM, cell line HepG2-A16-CD81EGFP
Settings: human, HepG2-A16-CD81EGFP cells; read-out: INHIBITION
Method in brief: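 Uninfected HepG2-A16-CD81EGFP cells, 3 × 10^3 per well, 1536-well, plated on prespotted compound at 10 μM final, parasite-free screening media added to match infected plates; puromycin 10 μM positive, DMSO 0.5% negative; run in parallel with 48 h PbLuc assay at 37 °C, 5% CO2; viability by CellTiter-Glo luminescence, normalized to controls.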

Row | Compound | cytotoxicity at 10 µM
1 | CCOc1ncccc1Cn1cc(-c2cncnc2)nn1 | 2.38%
2 | NCC1CCCCN1C(=O)Cc1ccc(F)c(F)c1 (stereo not given) | -1.5%
3 | CC(C)Oc1ccc(-c2csc(Cn3ccc(=O)[nH]c3=O)n2)cc1 | 0.137%
4 | Cc1nc(CN2C[C@@H]3CN(C(=O)c4ccnnc4)C[C@@H]3C2=O)cs1 | -7.41%
5 | Cn1ccc(C(=O)NC2CCC23CCN(C(=O)c2ccnnc2)CC3)c1 (stereo not given) | -72%
6 | COc1cc(C2(C(=O)N3CCN(CC(C)O)CC3)CC2)ccc1C (stereo not given) | -2.43%
7 | COc1cccc2c1OCC(NCCc1cnn(-c3ccccc3)c1)C2 (stereo not given) | -0.6%
8 | c1cnc(-c2nn3c(CN4CCOCC4)nnc3s2)cn1 | 7.74%
9 | CC(C)(C)Oc1ccc(CN)c(C(F)(F)F)c1 | 9.5%
10 | Cc1ccc2nc(CNCCCOc3ccccc3)cc(O)c2c1 [UCSF924] | 5.5%
11 | CN(C)C(=O)CN1CCC(c2cncc(-c3cccc(Cl)c3)n2)CC1 | -33.3%
12 | CN(C)c1nccnc1C1CCN(C(=O)C2(C)CCCCN2C)CC1 (stereo not given) | 10%
13 | Cc1cc(N(C)Cc2cc(C)on2)n2nc(C)c(C)c2n1 | 19.2%
14 | CCc1ccc(CN2CCN(c3ccc(C(N)=O)cn3)CC2)nc1 | 4.95%
15 | CC(C)c1nc(CN2CCN(C(=O)Cc3ccccc3Cl)CC2)no1 | -1.96%
16 | CNc1cc(CNC(=O)c2ccnc(OC)c2)nc(-c2ccncc2)n1 | -7.08%
17 | c1ccc2oc(N3CCCC4(CCOC4)C3)nc2c1 (stereo not given) | -6.27%
18 | O=C1OCCCN1Cc1nc(-c2ccc(N3CCCCC3)cc2)no1 | 7.04%
19 | O=C(CN1CCN(c2ccc3nncn3n2)CC1)NC1CCCC1 | -33.9%
20 | Cc1ccc(F)c(S(=O)(=O)NCc2cccc(CS(C)(=O)=O)c2)c1 | -7.61%
21 | CCOC(=O)C1(CCOC)CCN(Cc2nccn2CC)CC1 | 6.77%
22 | FC(F)(F)c1cc(C2CCCN(c3cnccn3)C2)n2ccnc2n1 (stereo not given) | 6.39%
23 | CCOCCCNC(=O)N(C)Cc1ccc(SC)c(OC)c1 | -5.41%
24 | Cc1ccccc1C(=O)N1CC2(COC(C)(C)OC2)C1 | 4.56%
25 | CCOc1cc(=O)n2c(c1C(=O)OCc1ccc(F)cc1)CCCC2 | 3.51%
26 | Cc1nn(C)c2cn(C(C)C(=O)NCc3ccncc3)nc12 (stereo not given) | 1.91%
27 | CC(C)N1CC(C(=O)NCCOc2ccc3c(c2)OCO3)CC1=O (stereo not given) | -6.51%
28 | CCC(NS(=O)(=O)c1ccc(C(=O)NC2CC2)cc1)c1cnn(C)c1 (stereo not given) | 7.64%

Row | Compound | cytotoxicity at 10 µM
29 | O=C(c1ccco1)N1CCOCC2(C1)CN(c1ccccn1)C(=O)CO2 (stereo not given) | 3.16%
30 | CCOc1cccnc1C(=O)N1CC=C(c2ccc(O)cc2)CC1 | -1.66%
31 | CN1CCC(C(=O)N2CCC(c3ccc4c(N)n[nH]c4n3)CC2)CC1 | 2.43%
32 | Cc1noc(C)c1CCC(=O)NC(C)c1nnc2n1CCCCC2 (stereo not given) | -1.18%
33 | Cc1nn(C)c(C)c1CNCc1ccc(N2CCOCC2)nc1 | 3.68%
34 | O=C(NCC1CCN(c2ccncc2)CC1)C(O)c1ccccc1 (stereo not given) | 8.15%
35 | O=C(C1CCC1)N1CCC2(COCc3cnc(-c4cccnc4)nc32)C1 (stereo not given) | 3.5%
36 | CN(C)S(=O)(=O)N1C[C@H](Oc2cccnc2)[C@H]2OCCC[C@H]21 | 14.8%
37 | CCc1ncc(CN2CCC(O)(c3ccccc3F)CC2)cn1 | -4.68%
38 | COCCn1ccc(NC(=O)Nc2cccc(C#N)c2)n1 | 4%
39 | CCN(CC)CCCN1CCN(c2nc(C)cnc2C)CC1 | -31%
40 | CCc1ccc(C2CC(=O)Nc3c2c(=O)[nH]n3C(C)C)cc1 (stereo not given) | -6.87%
41 | CC1(C)COCCN1C(=O)c1ccc(Cn2cncn2)cc1 | -5.85%
42 | Cc1cc(N(C)CCCn2cccn2)nc(N)n1 | 0.423%
43 | CCN1CCN2CCCN(S(=O)(=O)c3cccc(F)c3)C2C1=O (stereo not given) | 5.18%
44 | COc1ccc2c(c1)C(C(=O)NCCN1CCOC1=O)CC(=O)N2 (stereo not given) | 8.68%
45 | Cc1cc(C)n(CCCNc2ncnc3c2NC(=O)CN3)n1 | 8.71%
46 | Cc1ccc(S(=O)(=O)NC2CC2)cc1C | -10.6%
47 | Cc1cnn(CC2CCN(c3cc(C(C)C)nc4ccnn34)CC2)c1 | -10.5%
48 | Cn1cc(CN2C[C@H]3CCC[C@@]3(COc3ccccn3)C2)cn1 | -107%
49 | N#Cc1ccc(CNCCn2cccn2)c(F)c1 | -4.22%
50 | CCC(=O)N1CCN(C(=O)NCc2c(C)cc(C)cc2C)CC1 | 6.12%
51 | CN(C)C(=O)CN1CCC2(CCN(CC3CC3)CC2)C1=O | -3.69%
52 | Cc1cccc(S(=O)(=O)N2CSCC2C(=O)NC(C)(C)C)c1 (stereo not given) | -3.75%
53 | O=C(c1ccnnc1)N1C[C@H]2CCC[C@@H](OCc3cccnc3)[C@@H]2C1 | 5.19%
54 | CN1Cc2nnc(C3CCOCC3)n2C(Cc2c[nH]cn2)C1 (stereo not given) | -12.1%
55 | Cc1ccc(-c2nc(CSCCC(=O)NC(N)=O)co2)cc1 | -2.69%
